Measurements reported in PMC11182071 (Journal of Enzyme Inhibition and Medicinal Chemistry, 2024).

Legend:
PTP1B [1] = target: T1, PTP1B (Homo sapiens, UniProt P18031); test: Protein tyrosine phosphatase 1B inhibition assay; type: biochemical; conditions: for inhibition at 50 µM: read-out: PTP1B inhibition (% at 50 μM)
T1 sequence (P18031 1-435): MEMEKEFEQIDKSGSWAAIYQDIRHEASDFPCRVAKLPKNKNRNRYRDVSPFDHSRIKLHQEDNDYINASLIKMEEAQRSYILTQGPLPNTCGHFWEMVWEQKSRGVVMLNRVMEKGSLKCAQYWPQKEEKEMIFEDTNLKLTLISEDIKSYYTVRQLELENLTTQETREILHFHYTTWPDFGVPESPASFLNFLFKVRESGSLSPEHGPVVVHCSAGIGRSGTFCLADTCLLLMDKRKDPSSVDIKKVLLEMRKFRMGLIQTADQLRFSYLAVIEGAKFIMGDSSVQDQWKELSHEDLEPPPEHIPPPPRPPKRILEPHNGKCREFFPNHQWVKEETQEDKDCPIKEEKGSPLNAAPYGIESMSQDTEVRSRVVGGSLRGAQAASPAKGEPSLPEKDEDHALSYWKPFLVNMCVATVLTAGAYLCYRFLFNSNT

α-glucosidase = test: α-Glucosidase inhibition assay; type: biochemical, yeast; conditions: for α-glucosidase inhibition (% at 50 μM): mean ± SD, n=3
α-amylase = target: T2, α-amylase (Sus scrofa, UniProt P00690); test: α-amylase inhibition assay; type: biochemical, porcine; conditions: read-out: α-amylase inhibition (% at 250 μM)
T2 sequence (P00690 16-511): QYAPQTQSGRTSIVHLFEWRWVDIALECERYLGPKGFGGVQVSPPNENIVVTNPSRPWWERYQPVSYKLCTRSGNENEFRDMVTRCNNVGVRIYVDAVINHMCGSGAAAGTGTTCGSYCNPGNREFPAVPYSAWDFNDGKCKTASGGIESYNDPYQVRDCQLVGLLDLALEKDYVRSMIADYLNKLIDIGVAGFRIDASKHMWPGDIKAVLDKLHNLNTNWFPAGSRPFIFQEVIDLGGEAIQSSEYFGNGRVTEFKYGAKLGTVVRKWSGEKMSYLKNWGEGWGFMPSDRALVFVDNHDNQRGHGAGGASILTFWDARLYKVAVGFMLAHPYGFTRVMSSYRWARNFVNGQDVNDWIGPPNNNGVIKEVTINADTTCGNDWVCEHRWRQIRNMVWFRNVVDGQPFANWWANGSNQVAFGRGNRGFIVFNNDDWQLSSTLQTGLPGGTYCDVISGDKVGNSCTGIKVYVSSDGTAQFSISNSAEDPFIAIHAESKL

PTP1B [2] = target: T1, PTP1B; test: PTP1B inhibition kinetic assay; type: biochemical
Outline: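 PTP1B at 100 nM reacted with p-nitrophenyl phosphate at 1, 2, 5 and 10 mM and test compound at 0, 0.5, 1.0 and 5.0 μM. Absorbance read every 3 min. Velocity taken from the time–Δabs plot. Inhibition mode from Lineweaver-Burk double-reciprocal plots; Ki from Dixon plots. Triplicate.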

[3] = system: insulin-resistant HepG2 cells; test: In vitro glucose consumption assay in insulin-resistant HepG2 cells; type: cell-based, human; conditions: 24 h treatment; vs model group
Outline: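 HepG2 seeded in 6-well plates at 1 × 10^5 cells/well for 24 h. Serum-starved 2 h, then made insulin-resistant with 1 × 10−6 mol/l insulin for 48 h at 37 °C, 5% CO2. Groups: control, model, low/middle/high dose of free or liposomal test compound (top 100 μg/mL), blank liposome. After 24 h treatment, medium glucose measured by glucose oxidase kit; consumption = blank-well minus sample-well glucose. Mean ± SD, n = 3.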

Solubility observations = type: physicochemical; conditions: medium not stated

SMILES	inhibition at 50 µM (PTP1B [1]) [%]	α-glucosidase inhibition (% at 50 μM) (α-glucosidase) [%]	inhibition at 250 µM (α-amylase) [%]	other results
CC(C)=C1CC([C@H]2CC[C@]3(C)[C@@H]2CC[C@@H]2C4=C(CC[C@]23C)C(C)(C)[C@@H]2CC[C@H]4O2)=CC1=O [Compound 5, gypensapogenin B]	67.1 ± 1.33	25.55 ± 1.75		
CC(C)=C1CC=C([C@H]2CC[C@]3(C)[C@@H]2CC[C@@H]2[C@@]4(C)CC[C@H](O)C(C)(C)[C@@H]4CC[C@]23C)C1=O [Compound 6, gypensapogenin C]	78.9 ± 0.87	24.64 ± 0.65		
CC(C)=C1CC=C([C@H]2CC[C@]3(C)[C@@H]2CC[C@@H]2C4=C(CC[C@]23C)C(C)(C)[C@@H]2CC[C@H]4O2)C1=O [Compound 4, gypensapogenin A]	65.9 ± 1.69	25.80 ± 0.71	31.81 ± 0.02	
[Na+].[Na+].[Na+].[O]=[V]([O-])([O-])[O-] [Na3VO4, reference compound]				PTP1B inhibition (% at 50 μM) (PTP1B [1]; 50 μM, mean ± SD, n=3): 98.07 ± 0.51%
CC(C)=C[C@H]1C=C([C@H]2CC[C@]3(C)[C@@H]2CC[C@@H]2[C@@]4(C)CC[C@H](O)C(C)(C)[C@@H]4CC[C@]23C)C(=O)O1 [Compound 7, gypensapogenin D]	83.49 ± 0.62	61.94 ± 1.54	11.6 ± 1.24	IC50 (PTP1B [1]): 8.17 ± 0.63 µM; Ki (PTP1B [2]): 4.29 µM; Inhibition type against PTP1B (Lineweaver-Burk plot) (PTP1B [2]; Lineweaver-Burk double reciprocal plot): competitive inhibitors; IC50 (α-glucosidase; read-out: α-glucosidase IC50, mean ± SD of three replications): 27.15 ± 0.17 µM; Glucose consumption in insulin-resistant HepG2 cells [3]: did not improve the reduction of glucose consumption; Solubility (Solubility observations): poorly solubility
C[C@H]1O[C@H](O[C@H]2[C@H](O)[C@@H](O)[C@@H](O[C@H]3[C@H](O)[C@@H](O)C(O)O[C@@H]3CO)O[C@@H]2CO)[C@H](O)[C@@H](O)[C@@H]1N[C@H]1C=C(CO)[C@@H](O)[C@H](O)[C@H]1O (stereo partly drawn) [Acarbose, reference compound]		96.51 ± 0.02		
